Experimental data published in ChEMBL document CHEMBL1933008, “Novel 2-(2-(4-aryloxybenzylidene) hydrazinyl)benzothiazole derivatives as anti-tubercular agents” (2012).
≈ marks a conversion by molar mass, not a printed value.

Columns and labels:
[1] = tested on: Mycobacterium tuberculosis; assay: Antitubercular activity against Mycobacterium tuberculosis H37Rv after 7 days by Resazurin microtiter assay; type: functional; conditions: 168 h
Method in brief: (§1)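 M. tuberculosis H37Rv suspension seeded at 10^5 cells per well in Middlebrook 7H9 broth. Compounds serially diluted directly on the plate; control got equivalent DMSO. Incubated 37 °C for 7 days, then 0.02% fresh resazurin added and incubated a further 48 h. MIC read visually as the lowest concentration giving complete inhibition (no blue-to-pink change).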

[2] = tested on: Mycobacterium tuberculosis; assay: Antitubercular activity against Mycobacterium tuberculosis; type: functional; method in brief: as §1

Structure (SMILES): Cc1ccc2nc(NN)sc2c1
- MIC [1]: 222 µg/mL (≈ 1240 µM)

Structure (SMILES): NNc1nc2ccc(Cl)cc2s1
- MIC [1]: 233 µg/mL (≈ 1170 µM)

Structure (SMILES): NNc1nc2ccccc2s1
- MIC [1]: 288 µg/mL (≈ 1740 µM)

Structure (SMILES): O=Cc1ccc(Oc2ccccc2)cc1
- MIC [1]: 133 µg/mL (≈ 670 µM)

Structure (SMILES): O=Cc1ccc(Oc2ccccc2Cl)cc1
- MIC [1]: 123 µg/mL (≈ 531 µM)

Structure (SMILES): O=Cc1ccc(Oc2ccc(Cl)cc2)cc1
- MIC [1]: 117 µg/mL (≈ 504 µM)

Structure (SMILES): C(=N/Nc1nc2ccccc2s1)/c1ccc(Oc2ccccc2)cc1
- MIC [1]: 12.7 µg/mL (≈ 36.7 µM)

Structure (SMILES): Clc1ccccc1Oc1ccc(/C=N\Nc2nc3ccccc3s2)cc1
- MIC [1]: 6 µg/mL (≈ 15.8 µM)

Structure (SMILES): Clc1ccc(Oc2ccc(/C=N\Nc3nc4ccccc4s3)cc2)cc1
- MIC [1]: 2.94 µg/mL (≈ 7.74 µM)

Structure (SMILES): Clc1ccc(Oc2ccc(/C=N\Nc3nc4ccccc4s3)cc2)c(Cl)c1
- MIC [1]: 2.63 µg/mL (≈ 6.35 µM)

Structure (SMILES): Cc1cc(Oc2ccc(/C=N\Nc3nc4ccccc4s3)cc2)ccc1Cl
- MIC [1]: 6.63 µg/mL (≈ 16.8 µM)

Structure (SMILES): Clc1ccc2nc(N/N=C\c3ccc(Oc4ccccc4)cc3)sc2c1
- MIC [1]: 5.5 µg/mL (≈ 14.5 µM)

Structure (SMILES): Clc1ccc2nc(N/N=C\c3ccc(Oc4ccccc4Cl)cc3)sc2c1
- MIC [1]: 2 µg/mL (≈ 4.83 µM)

Structure (SMILES): Clc1ccc(Oc2ccc(/C=N\Nc3nc4ccc(Cl)cc4s3)cc2)cc1
- MIC [1]: 2.25 µg/mL (≈ 5.43 µM)

Structure (SMILES): Clc1ccc(Oc2ccc(/C=N/Nc3nc4ccc(Cl)cc4s3)cc2)c(Cl)c1
- MIC [1]: 1.5 µg/mL (≈ 3.34 µM)

Structure (SMILES): Cc1cc(Oc2ccc(/C=N\Nc3nc4ccc(Cl)cc4s3)cc2)ccc1Cl
- MIC [1]: 4.5 µg/mL (≈ 10.5 µM)

Structure (SMILES): Cc1ccc2nc(N/N=C\c3ccc(Oc4ccccc4)cc3)sc2c1
- MIC [1]: 9.13 µg/mL (≈ 25.4 µM)

Structure (SMILES): Cc1ccc2nc(N/N=C\c3ccc(Oc4ccccc4Cl)cc3)sc2c1
- MIC [1]: 4.75 µg/mL (≈ 12.1 µM)

Structure (SMILES): Cc1ccc2nc(N/N=C\c3ccc(Oc4ccc(Cl)cc4)cc3)sc2c1
- MIC [1]: 15 µg/mL (≈ 38.1 µM)

Structure (SMILES): Cc1ccc2nc(N/N=C\c3ccc(Oc4ccc(Cl)cc4Cl)cc3)sc2c1
- MIC [1]: 12.6 µg/mL (≈ 29.3 µM)

Structure (SMILES): Cc1ccc2nc(N/N=C\c3ccc(Oc4ccc(Cl)c(C)c4)cc3)sc2c1
- MIC [1]: 15 µg/mL (≈ 36.8 µM)

Structure (SMILES): COc1ccc2nc(N/N=C\c3ccc(Oc4ccccc4)cc3)sc2c1
- MIC [1]: 16.5 µg/mL (≈ 43.9 µM)

Structure (SMILES): COc1ccc2nc(N/N=C\c3ccc(Oc4ccccc4Cl)cc3)sc2c1
- MIC [1]: 19.5 µg/mL (≈ 47.6 µM)

Structure (SMILES): COc1ccc2nc(N/N=C\c3ccc(Oc4ccc(Cl)cc4)cc3)sc2c1
- MIC [1]: 8 µg/mL (≈ 19.5 µM)

Structure (SMILES): COc1ccc2nc(N/N=C\c3ccc(Oc4ccc(Cl)cc4Cl)cc3)sc2c1
- MIC [1]: 27.5 µg/mL (≈ 61.9 µM)

Structure (SMILES): COc1ccc2nc(N/N=C\c3ccc(Oc4ccc(Cl)c(C)c4)cc3)sc2c1
- MIC [1]: 27 µg/mL (≈ 63.7 µM)

Structure (SMILES): O=[N+]([O-])c1ccc2nc(N/N=C\c3ccc(Oc4ccccc4)cc3)sc2c1
- MIC [1]: 29 µg/mL (≈ 74.3 µM)

Structure (SMILES): O=[N+]([O-])c1ccc2nc(N/N=C\c3ccc(Oc4ccccc4Cl)cc3)sc2c1
- MIC [1]: 29.5 µg/mL (≈ 69.4 µM)

Structure (SMILES): O=[N+]([O-])c1ccc2nc(N/N=C\c3ccc(Oc4ccc(Cl)cc4)cc3)sc2c1
- MIC [1]: 26.5 µg/mL (≈ 62.4 µM)

Structure (SMILES): O=[N+]([O-])c1ccc2nc(N/N=C\c3ccc(Oc4ccc(Cl)cc4Cl)cc3)sc2c1
- MIC [1]: 23.5 µg/mL (≈ 51.2 µM)

Structure (SMILES): Cc1cc(Oc2ccc(/C=N\Nc3nc4ccc([N+](=O)[O-])cc4s3)cc2)ccc1Cl
- MIC [1]: 21.5 µg/mL (≈ 49 µM)

Structure (SMILES): NNC(=O)c1ccncc1 [ISONIAZID]
- MIC [1]: 0.4 µg/mL (≈ 2.92 µM)

Structure (SMILES): Oc1cc(Cl)ccc1Oc1ccc(Cl)cc1Cl [TRICLOSAN]
- MIC [2]: 5 µg/mL (≈ 17.3 µM)
